Columns and labels:
[1] = molecular target: cGMP-inhibited 3',5'-cyclic phosphodiesterase 3A (Homo sapiens, UniProt Q14432); test: Inhibitory concentration required to inhibit human phosphodiesterase 3A expressed in Escherichia coli
Summary of the method: (§1)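 PDE3A and PDE3B made in E. coli BL21(DE3) pLysS after IPTG induction. Soluble extract ammonium sulfate-precipitated (50% saturation), dialysed, partially purified on DEAE Sepharose with a 70–250 mM NaCl gradient. IC50 is the mean of two or more experiments.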

[2] = molecular target: cGMP-inhibited 3',5'-cyclic phosphodiesterase 3B (Homo sapiens, UniProt Q13370); test: Inhibitory concentration required to inhibit human phosphodiesterase 3B expressed in Escherichia coli; summary of the method: as §1
[3] = Oral bioavailability was determined in rat after oral administration at a concentration 1 mg/kg; assay type: ADME, organism-based; settings: in vivo
Summary of the method: (§2)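 Rats dosed orally at 1.0 mg/kg. Blood levels were measured, and AUC was normalized and compared with iv exposure to give oral bioavailability.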

[4] = Half life in rat after intravenous administration at a concentration 0.5 mg/kg; assay type: ADME, organism-based; design: dose 0.5 mg/kg, route intravenous; settings: in vivo
Summary of the method: (§3)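 Rat pharmacokinetics after a 0.5 mg/kg intravenous dose; half-life and clearance derived from blood levels.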

Rattus norvegicus [5] = test: In vivo plasma glycerol increase in anesthetized rat at 1 mg/kg iv dose for 60 min; assay type: functional; settings: 1 h
Summary of the method: (§4)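 Anesthetized rats given compound by intravenous infusion (1.0 mg/kg). Plasma glycerol increase over vehicle followed over a 90 min period, with a reading at 60 min taken as an index of lipolysis.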

Rattus norvegicus [6] = test: Increased metabolic rate in male rats for 8-h period after 3 mg/kg dose; assay type: functional
Summary of the method: (§5)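 Male rats dosed orally at 1, 3 and 10 mg/kg. Metabolic rate monitored over 8 h post-dose and expressed as percentage increase in thermogenesis over the pre-dose rate.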

Rattus norvegicus [7] = test: Area under curve was determined in rat after oral administration at a concentration 1 mg/kg; assay type: ADME, organism-based; design: dose 1 mg/kg, route oral; settings: in vivo; summary of the method: as §2
Rattus norvegicus [8] = test: Maximal blood pressure decrease in rats at 0.02 mg/kg dose for 60 min; assay type: functional
Summary of the method: (§6)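 Anesthetized rats given increasing intravenous doses (0.01–0.1 mg/kg). Mean arterial pressure recorded from 5 min to 60 min post-dose; decrease expressed as percentage.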

Rattus norvegicus [9] = test: Maximal blood pressure decrease in rats at 0.1 mg/kg dose for 60 min; assay type: functional; summary of the method: as §6
Rattus norvegicus [10] = test: Increased metabolic rate in male rats for 8-h period after 10 mg/kg dose; assay type: functional; summary of the method: as §5
Rattus norvegicus [11] = test: In vivo plasma glycerol increase in anesthetized rat at 1 mg/kg iv dose for 90 min; assay type: functional; settings: 1 h, in the assay text read “60 min” for “90 min”; summary of the method: as §4
[12] = Plasma clearance in rat after intravenous administration at a concentration 0.5 mg/kg; assay type: ADME, organism-based; design: dose 0.5 mg/kg, route intravenous; summary of the method: as §3
[13] = molecular target: Phosphodiesterase 3 (Homo sapiens) (UniProt Q14432+Q13370); test: Relative inhibition of Phosphodiesterase 3A and Phosphodiesterase 3B; assay type: protein assay
Summary of the method: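 PDE3A and PDE3B expressed in E. coli BL21 (DE3) pLysS after IPTG induction, ammonium sulfate precipitated, partially purified on DEAE Sepharose. Activity measured by [3H]cAMP SPA assay in 50 mM Tris pH 7.5, 8.3 mM MgCl2, 1.7 mM EGTA, 10 nM [3H]cAMP, room temperature, 2–15 min. IC50s on each isoform are means of two or more experiments.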

Sequence of cGMP-inhibited 3',5'-cyclic phosphodiesterase 3B (Q13370 whole entry): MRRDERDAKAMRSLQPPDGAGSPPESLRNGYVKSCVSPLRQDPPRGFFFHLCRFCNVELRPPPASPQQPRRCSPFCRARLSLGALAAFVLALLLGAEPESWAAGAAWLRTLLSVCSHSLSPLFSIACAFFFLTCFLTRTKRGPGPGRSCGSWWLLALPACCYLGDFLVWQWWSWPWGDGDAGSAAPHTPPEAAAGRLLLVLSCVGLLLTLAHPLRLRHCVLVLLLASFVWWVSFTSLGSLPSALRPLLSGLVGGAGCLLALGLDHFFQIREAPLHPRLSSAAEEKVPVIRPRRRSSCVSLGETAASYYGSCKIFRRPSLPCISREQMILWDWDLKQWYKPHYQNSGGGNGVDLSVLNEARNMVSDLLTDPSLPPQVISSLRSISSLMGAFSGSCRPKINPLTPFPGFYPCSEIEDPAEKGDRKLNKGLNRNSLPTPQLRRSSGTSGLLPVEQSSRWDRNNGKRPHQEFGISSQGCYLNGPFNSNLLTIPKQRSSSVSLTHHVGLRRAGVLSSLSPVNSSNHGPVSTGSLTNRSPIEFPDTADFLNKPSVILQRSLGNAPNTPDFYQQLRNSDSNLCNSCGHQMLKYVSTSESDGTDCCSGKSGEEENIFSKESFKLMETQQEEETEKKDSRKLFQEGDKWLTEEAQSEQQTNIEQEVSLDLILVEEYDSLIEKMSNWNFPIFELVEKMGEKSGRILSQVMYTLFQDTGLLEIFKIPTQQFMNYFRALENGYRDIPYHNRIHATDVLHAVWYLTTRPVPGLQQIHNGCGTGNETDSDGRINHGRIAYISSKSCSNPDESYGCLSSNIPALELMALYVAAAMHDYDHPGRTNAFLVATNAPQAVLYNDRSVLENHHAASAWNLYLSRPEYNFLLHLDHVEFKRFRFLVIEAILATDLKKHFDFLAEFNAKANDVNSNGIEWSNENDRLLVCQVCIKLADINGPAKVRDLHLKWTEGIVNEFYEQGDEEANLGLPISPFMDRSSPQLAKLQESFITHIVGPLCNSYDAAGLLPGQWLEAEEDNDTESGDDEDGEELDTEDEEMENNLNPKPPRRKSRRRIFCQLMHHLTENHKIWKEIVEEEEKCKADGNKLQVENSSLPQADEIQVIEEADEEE
Sequence of cGMP-inhibited 3',5'-cyclic phosphodiesterase 3A (Q14432 whole entry): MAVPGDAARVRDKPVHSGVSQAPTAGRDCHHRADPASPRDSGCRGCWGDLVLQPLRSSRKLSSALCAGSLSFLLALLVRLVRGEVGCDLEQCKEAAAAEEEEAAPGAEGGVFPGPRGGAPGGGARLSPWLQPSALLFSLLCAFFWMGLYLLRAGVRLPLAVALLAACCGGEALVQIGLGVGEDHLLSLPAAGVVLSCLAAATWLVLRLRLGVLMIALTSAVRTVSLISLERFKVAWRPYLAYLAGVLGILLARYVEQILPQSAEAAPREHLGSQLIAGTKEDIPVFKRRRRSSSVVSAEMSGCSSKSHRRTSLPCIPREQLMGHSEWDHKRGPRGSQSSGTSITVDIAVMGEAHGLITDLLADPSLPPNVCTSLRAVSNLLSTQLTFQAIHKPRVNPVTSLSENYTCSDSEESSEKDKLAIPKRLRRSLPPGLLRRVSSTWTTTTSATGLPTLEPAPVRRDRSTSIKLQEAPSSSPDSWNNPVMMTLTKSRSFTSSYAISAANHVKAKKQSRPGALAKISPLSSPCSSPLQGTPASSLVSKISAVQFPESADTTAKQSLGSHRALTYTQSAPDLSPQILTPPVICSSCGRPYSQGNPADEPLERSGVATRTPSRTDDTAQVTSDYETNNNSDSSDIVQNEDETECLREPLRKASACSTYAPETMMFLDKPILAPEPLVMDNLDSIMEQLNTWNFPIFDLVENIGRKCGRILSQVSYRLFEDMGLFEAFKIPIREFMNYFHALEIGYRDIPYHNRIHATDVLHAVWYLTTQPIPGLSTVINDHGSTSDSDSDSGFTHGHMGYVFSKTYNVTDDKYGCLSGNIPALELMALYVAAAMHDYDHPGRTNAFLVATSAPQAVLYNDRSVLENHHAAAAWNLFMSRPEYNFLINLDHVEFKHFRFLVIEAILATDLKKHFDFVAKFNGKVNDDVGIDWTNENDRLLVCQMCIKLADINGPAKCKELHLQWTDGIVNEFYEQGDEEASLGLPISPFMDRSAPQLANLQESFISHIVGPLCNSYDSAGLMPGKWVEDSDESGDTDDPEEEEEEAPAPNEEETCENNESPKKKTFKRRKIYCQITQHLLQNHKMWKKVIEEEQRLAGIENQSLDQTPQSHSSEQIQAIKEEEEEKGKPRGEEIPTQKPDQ

SMILES	IC50 [1]	IC50 [2]	also measured
CC1(C)C(=O)NN=C1c1ccc(NC2=C(Cc3ccccc3)C(=O)CCC2)cc1	53 nM	10 nM	
CN(C(=O)CCCOc1ccc2[nH]c(=O)ccc2c1)C1CCCCC1 [CILOSTAMIDE]		18 nM	
CCOC(=O)Nc1ccc(C2=NNC(=O)C[C@H]2C)cc1	24 nM	8.5 nM	
CC1(C)C(=O)NN=C1c1ccc(NC2=C(Cc3cccc([N+](=O)[O-])c3)C(=O)CCC2)cc1Cl	550 nM	30 nM	
CC(=O)Nc1ccc(C2=NNC(=O)C[C@H]2C)cc1	96 nM	37 nM	
CC1(C)C(=O)NN=C1c1ccc(NC2=C(Cc3ccc(F)cc3)C(=O)CCC2)cc1F	63 nM	3.1 nM	
CC1(C)C(=O)NN=C1c1ccc(NC2=C(Cc3cccc([N+](=O)[O-])c3)C(=O)CCC2)cc1F	150 nM	4.5 nM	Selectivity [13]: 33
CC1CC(=O)NN=C1c1ccc(NC(=O)OCc2ccccc2)cc1 (stereo not drawn)	2.9 nM	1 nM	
CC1CC(=O)NN=C1c1ccc(NC2=C(Cc3ccccc3)C(=O)CCC2)cc1Cl (stereo not drawn)	46 nM	4.8 nM	
CC1(C)C(=O)NN=C1c1ccc(NC2=C(Cc3cccc(C#N)c3)C(=O)CCC2)cc1F	69 nM	3.2 nM	
CC1CC(=O)NN=C1c1ccc(NC2=C(Cc3cccc([N+](=O)[O-])c3)C(=O)CCC2)cc1 (stereo not drawn)	3.1 nM	0.94 nM	
Cc1cc(NC2=C(Cc3ccccc3)C(=O)CCC2)ccc1C1=NNC(=O)C1(C)C	38 nM	4.8 nM	
CC1(C)C(=O)NN=C1c1ccc(NC2=C(Cc3cccc(F)c3)C(=O)CCC2)cc1F	43 nM	5.6 nM	
CC1CC(=O)NN=C1c1ccc(NC2=C(Cc3cccc(F)c3)C(=O)CCC2)cc1 (stereo not drawn)	2.8 nM	0.7 nM	
COc1ccc(CC2=C(Nc3ccc(C4=NNC(=O)CC4C)cc3)CCCC2=O)cc1 (stereo not drawn)	2.3 nM	0.7 nM	
CC1=C(Nc2ccc(C3=NNC(=O)C[C@H]3C)cc2)CCCC1=O	44 nM	8.8 nM	
CCc1cc(NC2=C(Cc3ccccc3)C(=O)CCC2)ccc1C1=NNC(=O)CC1C (stereo not drawn)	101 nM	21 nM	
CC1(C)C(=O)NN=C1c1ccc(NC2=C(Cc3ccccc3F)C(=O)CCC2)cc1F	16 nM	1.1 nM	
C[C@@H]1CC(=O)NN=C1c1ccc(NC(=O)c2ccccc2C(F)(F)F)cc1	15 nM	5 nM	
Cc1cc(NC2=C(Cc3cccc(C#N)c3)C(=O)CCC2)ccc1C1=NNC(=O)C1(C)C	130 nM	10 nM	
Cc1cc(NC2=C(Cc3ccccc3)C(=O)CCC2)ccc1C1=NNC(=O)CC1C (stereo not drawn)	22 nM	2.6 nM	
CC1(C)C(=O)NN=C1c1ccc(NC2=C(Cc3ccccc3)C(=O)CCC2)cc1F	20 nM	2.5 nM	
CC1CC(=O)NN=C1c1ccc(NC2=C(Cc3ccc([N+](=O)[O-])cc3)C(=O)CCC2)cc1 (stereo not drawn)	24 nM	5.5 nM	
CC1(C)C(=O)NN=C1c1ccc(NC2=C(Cc3ccccc3Cl)C(=O)CCC2)cc1Cl	77 nM	6.3 nM	

Stronger by IC50 [2], values ahead:

IC50 [1]	IC50 [2]	SMILES	also measured
1.6 nM	0.24 nM	CC1CC(=O)NN=C1c1ccc(NC2=C(Cc3ccccc3)C(=O)CCC2)cc1F (stereo not drawn)	
1.3 nM	0.19 nM	C[C@@H]1CC(=O)NN=C1c1ccc(NC2=C(Cc3ccccc3)C(=O)CCC2)cc1	bioavailability [3]: 61%; half-life [4]: 1 h; ED50 (Rattus norvegicus [5]): 0.6 mg/kg; Metabolic rate (Rattus norvegicus [6]): 14%; AUC (Rattus norvegicus [7]): 3.6 µM·h; Max decrease (Rattus norvegicus [8]): 20%; Max decrease (Rattus norvegicus [9]): 40%; Metabolic rate (Rattus norvegicus [10]): 21%; ED50 (Rattus norvegicus [11]): 0.6 mg/kg; clearance [12]: 6.8 mL/min/kg
2.2 nM	0.13 nM	CC1(C)C(=O)NN=C1c1ccc(NC2=C(Cc3c(Cl)cccc3Cl)C(=O)CCC2)cc1F	
0.39 nM	0.13 nM	COc1ccccc1CC1=C(Nc2ccc(C3=NNC(=O)CC3C)cc2)CCCC1=O (stereo not drawn)	
1.6 nM	0.62 nM	CC1CC(=O)NN=C1c1cc(F)c(NC2=C(Cc3ccccc3)C(=O)CCC2)cc1F (stereo not drawn)	
7.6 nM	0.33 nM	CC1(C)C(=O)NN=C1c1ccc(/N=C2\CCCC(O)=C2Cc2cccc(C#N)c2)c(F)c1F	Selectivity [13]: 23
0.94 nM	0.3 nM	CC1CC(=O)NN=C1c1ccc(NC2=C(Cc3cccc(Br)c3)C(=O)CCC2)cc1 (stereo not drawn)	
7.2 nM	0.53 nM	CC1(C)C(=O)NN=C1c1ccc(NC2=C(Cc3ccccc3Cl)C(=O)CCC2)cc1F	
1.2 nM	0.26 nM	CC1CC(=O)NN=C1c1ccc(/N=C2\CCCC(O)=C2Cc2ccccc2)c(F)c1 (stereo not drawn)	
0.83 nM	0.35 nM	CC1CC(=O)NN=C1c1ccc(NC2=C(Cc3ccccc3C(F)(F)F)C(=O)CCC2)cc1 (stereo not drawn)	
0.33 nM	0.11 nM	CC1CC(=O)NN=C1c1ccc(NC2=C(Cc3cccc(I)c3)C(=O)CCC2)cc1 (stereo not drawn)	
3.7 nM	0.61 nM	Cc1cc(C2=NNC(=O)CC2C)ccc1/N=C1\CCCC(O)=C1Cc1ccccc1 (stereo not drawn)	

From ChEMBL document CHEMBL1136355, “Benzyl vinylogous amide substituted aryldihydropyridazinones and aryldimethylpyrazolones as potent and selective PDE3B inhibitors” (Bioorg Med Chem Lett, 2003)
